The text below walks through data of ChEMBL document CHEMBL4145669 (J Med Chem, 2018).

Experiment [1] has as its target Melanocyte-stimulating hormone receptor (Mus musculus, UniProt Q01727). Description: Agonist activity at mouse MC1R expressed in HEK293 cells incubated for 2 hrs by AlphaScreen cAMP assay. The class given is functional, cell-based. A digest of the protocol:
(§1)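 HEK293 cells stably expressing mouse MC1R, about 90% confluent, were detached with Versene and suspended at 10,000 cells/μL in stimulation buffer (HBSS, 0.5 mM IBMX, 5 mM HEPES, 0.1% BSA, pH 7.4) with anti-cAMP acceptor beads. Compound was added for 2 h at room temperature in the dark, then donor beads/biotinylated cAMP in lysis buffer for 2 h, followed by AlphaScreen read. Doses went up to 100 μM in duplicate wells, ≥3 experiments. EC50 came from nonlinear regression, with efficacy as a percent of NDP-MSH.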
(Bead proximity is the source of the signal in Alpha formats.)

Experiment [2] concerns the target Melanocyte-stimulating hormone receptor (Mus musculus) (UniProt Q01727). Kind of experiment: Agonist activity at mouse MC1R expressed in HEK293 cells at 100 uM incubated for 2 hrs by AlphaScreen cAMP assay relative to NDP-MSH. The experiment is classed as functional, cell-based. The essentials:
as §1

The next experiment has as its target Melanocortin receptor 5 (Mus musculus, UniProt P41149). Kind of experiment: Inverse agonist activity at mouse MC5R expressed in HEK293 cells incubated for 2 hrs by AlphaScreen cAMP assay. The experiment is classed as functional, cell-based. A digest of the protocol:
(§2)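 In the mouse MC5R HEK293 stable line, cells in IBMX-containing stimulation buffer with anti-cAMP acceptor beads were exposed to compound at up to 100 μM for 2 h at room temperature in the dark. Donor beads/biotinylated cAMP were then added for 2 h before AlphaScreen reading. Signal was normalized to basal response to give a percent difference from basal. Duplicate wells, ≥3 independent experiments.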

For experiment [3], the target named is Melanocortin receptor 5 (Mus musculus) (UniProt P41149). Kind of experiment: Inverse agonist activity at mouse MC5R expressed in HEK293 cells at 100 uM incubated for 2 hrs by AlphaScreen cAMP assay. The experiment is classed as functional, cell-based. A digest of the protocol: as §2
Chain of Melanocortin receptor 5 (Mus musculus) (P41149 whole entry): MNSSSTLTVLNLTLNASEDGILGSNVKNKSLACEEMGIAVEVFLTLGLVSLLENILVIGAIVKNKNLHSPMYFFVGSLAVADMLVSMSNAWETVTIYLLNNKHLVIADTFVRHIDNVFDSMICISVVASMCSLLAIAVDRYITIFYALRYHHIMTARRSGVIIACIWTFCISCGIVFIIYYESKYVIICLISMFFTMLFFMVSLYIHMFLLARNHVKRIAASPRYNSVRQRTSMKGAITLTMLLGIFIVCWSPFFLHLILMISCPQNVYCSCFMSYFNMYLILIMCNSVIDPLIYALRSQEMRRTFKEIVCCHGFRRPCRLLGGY
Experiment [4] addresses Melanocortin receptor 3 (Mus musculus) (UniProt P33033). Kind of experiment: Agonist activity at mouse MC3R expressed in HEK293 cells at 100 uM incubated for 2 hrs by AlphaScreen cAMP assay relative to untreated control. The class given is functional, cell-based.
For experiment [5], the target named is Melanocortin receptor 4 (Mus musculus) (UniProt P56450). Description: Agonist activity at mouse MC4R expressed in HEK293 cells at 100 uM incubated for 2 hrs by AlphaScreen cAMP assay relative to untreated control. The class given is functional, cell-based.
Chain of Melanocortin receptor 4 (Mus musculus) (P56450 whole entry): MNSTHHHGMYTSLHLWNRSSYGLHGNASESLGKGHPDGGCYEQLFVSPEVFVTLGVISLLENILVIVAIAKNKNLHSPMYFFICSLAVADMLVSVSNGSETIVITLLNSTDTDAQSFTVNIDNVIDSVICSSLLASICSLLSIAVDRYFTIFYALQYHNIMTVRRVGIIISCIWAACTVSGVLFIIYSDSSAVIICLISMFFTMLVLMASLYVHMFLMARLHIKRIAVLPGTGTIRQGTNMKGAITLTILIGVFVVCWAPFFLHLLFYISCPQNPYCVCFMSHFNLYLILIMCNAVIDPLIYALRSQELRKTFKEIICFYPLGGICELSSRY
The target of another experiment is Melanocortin receptor 3 (Mus musculus, UniProt P33033). Kind of experiment: Antagonist activity at mouse MC3R expressed in HEK293 cells assessed as reduction in NDP-MSH-induced response incubated for 2 hrs by AlphaScreen cAMP assay based Schild analysis. The experiment is classed as functional, cell-based. The following applies: read-out: pA2 (converted).
Chain of Melanocortin receptor 3 (P33033 whole entry): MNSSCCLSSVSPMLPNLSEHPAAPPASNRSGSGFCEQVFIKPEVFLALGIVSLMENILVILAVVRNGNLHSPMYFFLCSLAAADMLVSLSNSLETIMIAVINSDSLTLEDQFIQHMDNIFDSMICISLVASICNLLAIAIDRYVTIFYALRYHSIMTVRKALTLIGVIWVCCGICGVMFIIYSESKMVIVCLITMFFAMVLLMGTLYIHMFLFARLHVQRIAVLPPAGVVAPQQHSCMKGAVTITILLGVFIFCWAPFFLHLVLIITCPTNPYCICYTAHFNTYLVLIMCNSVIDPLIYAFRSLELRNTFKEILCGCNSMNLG
A further experiment concerns the target Melanocortin receptor 4 (Mus musculus, UniProt P56450). Description: Antagonist activity at mouse MC4R expressed in HEK293 cells assessed as reduction in NDP-MSH-induced response incubated for 2 hrs by AlphaScreen cAMP assay based Schild analysis. The class given is functional, cell-based. The following applies: read-out: pA2 (converted).
The species named for a further experiment is Mus musculus. Description: Selectivity index, ratio of pA2 for antagonist activity at mouse MC3R expressed in HEK293 cells to pA2 for antagonist activity at mouse MC4R expressed in HEK293 cells. The class given is cell-based.
The target in experiment [6] is Melanocyte-stimulating hormone receptor (Mus musculus) (UniProt Q01727). Kind of experiment: Agonist activity at mouse MC1R expressed in HEK293 cells incubated for 2 hrs by AlphaScreen cAMP assay relative to NDP-MSH. The class given is functional, cell-based. A digest of the protocol: as §1
Chain of Melanocyte-stimulating hormone receptor (Mus musculus) (Q01727 whole entry, looked up): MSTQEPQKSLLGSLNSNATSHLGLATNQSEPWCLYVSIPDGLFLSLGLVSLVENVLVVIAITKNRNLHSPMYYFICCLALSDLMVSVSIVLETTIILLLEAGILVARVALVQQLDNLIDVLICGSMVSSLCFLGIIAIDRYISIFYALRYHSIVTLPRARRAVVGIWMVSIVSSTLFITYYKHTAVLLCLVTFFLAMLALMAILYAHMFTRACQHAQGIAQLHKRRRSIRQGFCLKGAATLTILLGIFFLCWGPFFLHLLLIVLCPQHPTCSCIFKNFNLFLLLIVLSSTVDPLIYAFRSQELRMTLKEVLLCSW

pEC50: −log10 of the molar value. Square brackets hold non-standard residues; d marks the D form. Peptide text beside a SMILES is read from it. hPhe = N[C@@H](CCc1ccccc1)C(=O)O; Nle = CCCC[C@H](N)C(=O)O; Dap = NC[C@H](N)C(=O)O

Chain of Melanocortin receptor 3 (Mus musculus) (P33033 whole entry): as the sequence (P33033 whole entry) above
Chain of Melanocortin receptor 5 (P41149 whole entry): as the sequence (P41149 whole entry) above
Chain of Melanocyte-stimulating hormone receptor (Q01727 whole entry): as the sequence (Q01727 whole entry, looked up) above
Chain of Melanocortin receptor 4 (P56450 whole entry): as the sequence (P56450 whole entry) above

As to `CCCC[C@@H]1NC(=O)[C@H](CO)NC(=O)[C@H](CCCNC(=N)N)NC(=O)[C@H](Cc2ccccc2)NC(=O)[C@H](Cc2ccccc2)NC(=O)[C@H](CCCNC(=N)N)NC(=O)[C@@H]2CCCN2C(=O)[C@H]2CCCN2C1=O` (cyclo(RFFRS[Nle][dP]P)), the pEC50 (in experiment [1]; on Melanocortin receptor 5) was less than 4.00 each time. In addition, the Activity in experiment [2], in experiment [3], in experiment [4] and in [5] was less than 20% each time. Also, the Kb at Melanocortin receptor 3 was 79.4 nM; on Melanocortin receptor 4, 0.251 nM. Also, the Ratio in the experiment listed under Mus musculus was determined as 320.
For the compound `N=C(N)NCCC[C@@H]1NC(=O)[C@H](CCc2ccccc2)NC(=O)[C@H](Cc2ccccc2)NC(=O)[C@H](CCCNC(=N)N)NC(=O)[C@@H]2CCCN2C(=O)[C@H]2CCCN2C(=O)[C@H](Cc2ccccc2)NC(=O)[C@H](CO)NC1=O` (cyclo(RF[hPhe]RSF[dP]P)), the Activity was 30% in experiment [2], less than 20% in experiment [3], less than 20% in experiment [4] and less than 20% in experiment [5]. Besides, the pEC50 (usually −log10 of the EC50, conventionally taken in molar units) at Melanocortin receptor 5 is less than 4.00. Moreover, the Kb at Melanocortin receptor 3 is 20 nM; at Melanocortin receptor 4, 1.58 nM. Also, in the experiment listed under Mus musculus, the Ratio turned out to be 13.
Turning to `CCCC[C@@H]1NC(=O)[C@H](C)NC(=O)[C@H](CCCNC(=N)N)NC(=O)[C@H](Cc2ccccc2)NC(=O)[C@H](Cc2ccccc2)NC(=O)[C@H](CCCNC(=N)N)NC(=O)[C@@H]2CCCN2C(=O)[C@H]2CCCN2C1=O` (cyclo(RFFRA[Nle][dP]P)), the negative logarithm of the EC50 (pEC50) (in [1]; on Melanocortin receptor 5) was less than 4.00 in each case. For the same compound, the Activity in experiment [2], in [3], in [4] and in experiment [5] was less than 20% each time. In addition, the Kb on Melanocortin receptor 3 was 31.6 nM; at Melanocortin receptor 4, 0.794 nM. The Ratio in the experiment listed under Mus musculus came out at 46.
Consider `CCCC[C@@H]1NC(=O)[C@H](CO)NC(=O)[C@H](CN)NC(=O)[C@H](Cc2ccccc2)NC(=O)[C@H](Cc2ccccc2)NC(=O)[C@H](CCCNC(=N)N)NC(=O)[C@@H]2CCCN2C(=O)[C@H]2CCCN2C1=O` (cyclo(RFF[Dap]S[Nle][dP]P)), for which the pEC50 (in experiment [1]; on Melanocortin receptor 5) was less than 4.00 throughout. Besides, the Activity in experiment [2], in [3], in experiment [4] and in [5] was less than 20% throughout. For the same compound, the Kb on Melanocortin receptor 3 is 316 nM; on Melanocortin receptor 4, 0.794 nM. In the experiment listed under Mus musculus, the Ratio came out at 430.
For the compound `CCCC[C@@H]1NC(=O)[C@H](C)NC(=O)[C@H](CCCNC(=N)N)NC(=O)[C@H](CCc2ccccc2)NC(=O)[C@H](Cc2ccccc2)NC(=O)[C@H](CCCNC(=N)N)NC(=O)[C@@H]2CCCN2C(=O)[C@H]2CCCN2C1=O` (cyclo(RF[hPhe]RA[Nle][dP]P)), the negative-log EC50 (pEC50) (in experiment [1]; on Melanocortin receptor 5) was less than 4.00 each time. Besides, the Activity in [2], in experiment [3], in [4] and in experiment [5] was less than 20% in each case. Moreover, the Kb at Melanocortin receptor 3 was 31.6 nM; at Melanocortin receptor 4, 1.58 nM. For the same compound, the Ratio in the experiment listed under Mus musculus was 19.
Take `N=C(N)NCCC[C@@H]1NC(=O)[C@@H]2CCCN2C(=O)[C@H]2CCCN2C(=O)[C@H](Cc2ccccc2)NC(=O)[C@H](CO)NC(=O)[C@H](CN)NC(=O)[C@H](CCc2ccccc2)NC(=O)[C@H](Cc2ccccc2)NC1=O`: the Activity in [2] is 40%; in experiment [3], less than 20%; in experiment [4] it was less than 20%; in experiment [5] it was less than 20%. On Melanocortin receptor 5, the pEC50 was less than 4.00. For the same compound, the results for the Kb on Melanocortin receptor 3 and on Melanocortin receptor 4 were 63.1 nM and 0.631 nM, respectively. Besides, in the experiment listed under Mus musculus, the Ratio turned out to be 120.
As to `CCCC[C@@H]1NC(=O)[C@H](C)NC(=O)[C@H](CC(N)=O)NC(=O)[C@H](CCc2ccccc2)NC(=O)[C@H](Cc2ccccc2)NC(=O)[C@H](CCCNC(=N)N)NC(=O)[C@@H]2CCCN2C(=O)[C@H]2CCCN2C1=O`, the pEC50 (in experiment [1]; on Melanocortin receptor 5) was less than 4.00 each time. Also, the Activity in experiment [2], in [3], in experiment [4] and in experiment [5] was less than 20% throughout. Also, the Kb on Melanocortin receptor 3 is 631 nM; on Melanocortin receptor 4, 2.51 nM. Further, the Ratio in the experiment listed under Mus musculus was found to be 250.
For `CCCC[C@@H]1NC(=O)[C@H](CO)NC(=O)[C@H](CCCNC(=N)N)NC(=O)[C@H](CCc2ccccc2)NC(=O)[C@H](Cc2ccccc2)NC(=O)[C@H](CCCNC(=N)N)NC(=O)[C@@H]2CCCN2C(=O)[C@H]2CCCN2C1=O` (cyclo(RF[hPhe]RS[Nle][dP]P)), the negative logarithm of the EC50 (pEC50) was 6.40 in experiment [1] and less than 4.00 at Melanocortin receptor 5. In addition, the Activity in [3], in experiment [4] and in [5] was less than 20% each time. Further, the Kb at Melanocortin receptor 3 was 12.6 nM; at Melanocortin receptor 4, 0.316 nM. In the experiment listed under Mus musculus, the Ratio amounted to 37.
As to `CCCC[C@@H]1NC(=O)[C@H](C)NC(=O)[C@H](CN)NC(=O)[C@H](CCc2ccccc2)NC(=O)[C@H](Cc2ccccc2)NC(=O)[C@H](CCCNC(=N)N)NC(=O)[C@@H]2CCCN2C(=O)[C@H]2CCCN2C1=O` (cyclo(RF[hPhe][Dap]A[Nle][dP]P)), the negative-log EC50 (pEC50) (in [1]; at Melanocortin receptor 5) was less than 4.00 each time. Further, the Activity in [2], in experiment [3], in experiment [4] and in experiment [5] was less than 20% in each case. Also, the Kb on Melanocortin receptor 3 was 200 nM; at Melanocortin receptor 4, 0.794 nM. In the experiment filed under Mus musculus, the Ratio was found to be 250.
`CCCC[C@@H]1NC(=O)[C@H](CO)NC(=O)[C@H](CC(N)=O)NC(=O)[C@H](Cc2ccccc2)NC(=O)[C@H](Cc2ccccc2)NC(=O)[C@H](CCCNC(=N)N)NC(=O)[C@@H]2CCCN2C(=O)[C@H]2CCCN2C1=O` (cyclo(RFFNS[Nle][dP]P)) had a negative logarithm of the EC50 (pEC50) in experiment [1] of 5.59. The Activity in experiment [6] is 75%; in experiment [3] it was -35%; in experiment [4], less than 20%; in [5] it was less than 20%. For the same compound, the figures for the Kb on Melanocortin receptor 3 and on Melanocortin receptor 4 were 251 nM and 3.16 nM, respectively. For the same compound, the Ratio in the experiment filed under Mus musculus came to 79.
As for `C[C@@H]1NC(=O)[C@H](CCCNC(=N)N)NC(=O)[C@H](CCc2ccccc2)NC(=O)[C@H](Cc2ccccc2)NC(=O)[C@H](CCCNC(=N)N)NC(=O)[C@@H]2CCCN2C(=O)[C@H]2CCCN2C(=O)[C@H](Cc2ccccc2)NC1=O` (cyclo(RF[hPhe]RAF[dP]P)), the Activity is 25% in [2], less than 20% in [3], less than 20% in experiment [4] and less than 20% in [5]. The same compound gave a pEC50 on Melanocortin receptor 5 of less than 4.00. For the same compound, the Kb on Melanocortin receptor 3 was 10 nM; on Melanocortin receptor 4 it was 1.26 nM. For the same compound, the Ratio in the experiment listed under Mus musculus stood at 8.
On to `N=C(N)NCCC[C@@H]1NC(=O)[C@@H]2CCCN2C(=O)[C@H]2CCCN2C(=O)[C@H](Cc2ccccc2)NC(=O)[C@H](CO)NC(=O)[C@H](CC(N)=O)NC(=O)[C@H](CCc2ccccc2)NC(=O)[C@H](Cc2ccccc2)NC1=O`, for which the Activity in experiment [2] is 40%; in [3], less than 20%; in [4] it was less than 20%; in experiment [5], less than 20%. Also, at Melanocortin receptor 5, the pEC50 was less than 4.00. In addition, the Kb on Melanocortin receptor 3 was 316 nM; on Melanocortin receptor 4, 2.51 nM. Further, the Ratio in the experiment listed under Mus musculus came out at 130.
Turning to `CCCC[C@@H]1NC(=O)[C@H](C)NC(=O)[C@H](CN)NC(=O)[C@H](Cc2ccccc2)NC(=O)[C@H](Cc2ccccc2)NC(=O)[C@H](CCCNC(=N)N)NC(=O)[C@@H]2CCCN2C(=O)[C@H]2CCCN2C1=O`, the pEC50 in experiment [1] is 6.72; at Melanocortin receptor 5, less than 4.00. For the same compound, the Activity in experiment [3], in experiment [4] and in experiment [5] was less than 20% throughout. Also, the values for the Kb at Melanocortin receptor 3 and on Melanocortin receptor 4 were 79.4 nM and 1 nM, respectively. The Ratio in the experiment filed under Mus musculus worked out at 79.
Consider `N=C(N)NCCC[C@@H]1NC(=O)[C@H](Cc2ccccc2)NC(=O)[C@H](Cc2ccccc2)NC(=O)[C@H](CCCNC(=N)N)NC(=O)[C@@H]2CCCN2C(=O)[C@H]2CCCN2C(=O)[C@H](Cc2ccccc2)NC(=O)[C@H](CO)NC1=O`, for which the negative logarithm of the EC50 (pEC50) (in [1]; at Melanocortin receptor 5) was less than 4.00 each time. The Activity in experiment [2], in experiment [3], in experiment [4] and in experiment [5] was less than 20% throughout. The Kb at Melanocortin receptor 3 was 79.4 nM; on Melanocortin receptor 4, 1 nM. Besides, the Ratio in the experiment listed under Mus musculus came to 79.
